# Source: article PMC2921709 (ChemMedChem, 2010)
# Read-outs that look alike come from different tables or passages of the source.
# Legend:
# HT-29 = assay: MTT growth inhibition, HT-29 colon adenocarcinoma cells; assay type: cell-based, human; details: read-out: GI50 HT-29
# Outline: (§1)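 Cells seeded at 8 × 10^3 per well in 96-well plates and held 18 h at 37 °C, 5% CO2. Medium then replaced with test compound in complete medium at various concentrations for 72 h continuous exposure. Viability read by MTT. GI50 is the concentration giving 50% proliferation inhibition, from dose–response curves; mean ± SE of ≥3 independent experiments. Media: leukemia lines in RPMI-1640; solid-tumour lines in DMEM with penicillin G 115 U mL−1, streptomycin and 10% FBS.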
# ARO = assay: MTT growth inhibition, ARO anaplastic thyroid cells; assay type: cell-based, human; details: read-out: GI50 ARO
# Outline: as §1
# Hep G2 = assay: MTT growth inhibition, HepG2 hepatoma cells; assay type: cell-based, human; details: read-out: GI50 Hep G2
# Outline: as §1
# HeLa = assay: MTT growth inhibition, HeLa cervix carcinoma cells; assay type: cell-based, human; details: read-out: GI50 HeLa
# Outline: as §1
# HL-60 = assay: MTT growth inhibition, HL-60 promyelocytic leukemia cells; assay type: cell-based, human; details: read-out: GI50 HL-60
# Outline: as §1
# ML2 = assay: MTT growth inhibition, ML-2 myeloid leukemia cells; assay type: cell-based, human; details: read-out: GI50 ML2
# Outline: as §1
# K562 = assay: MTT growth inhibition, K562 chronic myelogenous leukemia cells; assay type: cell-based, human; details: read-out: GI50 K562
# Outline: as §1
# IGROV = assay: MTT growth inhibition, IGROV ovarian cancer cells; assay type: cell-based, human; details: read-out: GI50 IGROV
# Outline: as §1
# MCF-7 = assay: MTT growth inhibition, MCF-7 breast adenocarcinoma cells; assay type: cell-based, human; details: read-out: GI50 MCF-7
# Outline: as §1
# RS 4;11 = assay: MTT growth inhibition, RS 4; assay type: cell-based, human; details: read-out: GI50 RS 4;11
# Outline: as §1
# Jurkat = assay: MTT growth inhibition, Jurkat T-leukemia cells; assay type: cell-based, human; details: read-out: GI50 Jurkat
# Outline: as §1
# Bovine brain tubulin = assay: Inhibition of tubulin polymerization; assay type: biochemical; details: for IC50: read-out: Tubulin Assembly IC50, tubulin 10 μM, 20 min incubation, ± SD
# [1] = system: Bovine brain tubulin (colchicine site); assay: Inhibition of [3H]colchicine binding to tubulin; details: tubulin 1 μM, [3H]colchicine 5 μM; for Colchicine Binding Inhibition [%], 5 μM: compound 5 μM; for Colchicine Binding Inhibition [%], 1 μM: compound 1 μM
# Jurkat cells [2] = assay: Flow cytometric cell-cycle analysis; assay type: cell-based, human; details: for effect on cell-cycle progression (G2/M arrest, in words): 24 h treatment
# Outline: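 Jurkat cells in exponential growth, 5 × 10^5 per sample, exposed to test compound at various concentrations for 24 h. Cells fixed in ice-cold 70% ethanol, treated with lysis buffer containing RNase A and 0.1% Triton X-100, then stained with PI. DNA content measured by flow cytometry and phases assigned from DNA histograms. Mean ± SEM of two independent experiments.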
# Jurkat cells [3] = assay: Annexin V-FITC/PI apoptosis assay; assay type: cell-based, human; details: 24 h treatment
# Outline: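 Jurkat cells exposed to test compound at various concentrations for 24 or 48 h, then harvested. Co-labelled with annexin V–FITC and PI and analysed by flow cytometry (excitation 488 nm; emission 525 and 585 nm). Reported as mean percentage of annexin-V-positive cells ± SEM, three independent experiments.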
# solid tumor cells = assay: MTT growth inhibition, solid tumor cell lines; assay type: cell-based; details: Homo sapiens, 72 h, read-out: GI50, solid tumor cells
# Outline: as §1
# leukemia cells = assay: MTT growth inhibition, leukemia cell lines; assay type: cell-based, human; details: 72 h; for activity in the leukemia lines (concentration level, in words): MTT
# Outline: as §1
# Jurkat cells [4] = assay: Mitochondrial membrane potential; assay type: cell-based, human; details: 0.5 and 0.1 μM, 24 and 48 h
# Outline: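 After treatment, Jurkat cells were pelleted and resuspended in HBSS containing JC-1, then kept 10 min at 37 °C. They were spun again, taken up in HBSS and read by flow cytometry. Polarised mitochondria give red JC-1 aggregates (590 nm); depolarisation gives green monomers (530 nm).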
# Jurkat cells [5] = assay: Mitochondrial ROS production; assay type: cell-based, human; details: 24 and 48 h
# Outline: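 Jurkat cells treated with test compound for 24 or 48 h, pelleted, then loaded in HBSS with hydroethidine (HE) or H2-DCFDA for 30 min at 37 °C. Cells re-pelleted into HBSS and read by flow cytometry: 488 nm excitation, emission 585 nm (HE) and 530 nm (DCF). Fluorescence intensity given as % of untreated control; mean ± SEM, three independent experiments.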
# [6] = system: caspase-3 in Jurkat cells; assay: Caspase-3 activation by flow cytometry; assay type: cell-based, human; details: time- and concentration-dependent
# Bcl-2 in Jurkat cells = assay: Flow cytometric analysis of Bcl-2 expression; assay type: cell-based, human; details: 24 and 48 h, flow cytometry
# Outline: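 Jurkat cells incubated with test compound for 24 and 48 h, then pelleted and permeabilised with a Fix&Perm kit. Labelled with FITC-conjugated anti-Bcl-2 monoclonal antibody, washed and analysed by flow cytometry. Mean ± SEM of two independent experiments.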
# [7] = system: panel of human tumor cell lines; assay: MTT growth inhibition, whole panel of human tumor cell lines; assay type: cell-based; details: 72 h, read-out: GI50, all cell lines tested
# Outline: as §1
# [8] = Homo sapiens, Thyroid cell, 72 h
SMILES,"GI50 (HT-29; Homo sapiens, HT-29, 72 h) [nM]",GI50 (ARO; [8]) [nM],"GI50 (Hep G2; Homo sapiens, HepG2, 72 h) [nM]","GI50 (HeLa; Homo sapiens, HeLa, 72 h) [nM]","GI50 (HL-60; Homo sapiens, HL-60, 72 h) [nM]","GI50 (ML2; Homo sapiens, ML-2, 72 h) [nM]","GI50 (K562; Homo sapiens, K562, 72 h) [nM]","GI50 (IGROV; Homo sapiens, IGROV, 72 h) [nM]","GI50 (MCF-7; Homo sapiens, MCF7, 72 h) [nM]","GI50 (RS 4;11; Homo sapiens, RS4-11, 72 h) [nM]","GI50 (Jurkat; Homo sapiens, Jurkat, 72 h) [nM]",IC50 (Bovine brain tubulin) [nM],"Colchicine Binding Inhibition [%], 5 μM [1] [%]",other results
"CCn1ccc2c3c(=O)c(-c4ccc(Br)cc4)c[nH]c3ccc21 [Compound 37, 8-(4-Bromophenyl)-3-ethyl-3H-pyrrolo[3,2-f]quinolin-9(6H)-one]",> 50000,> 50000,> 50000,> 50000,> 50000,> 50000,> 50000,,,,,,,
"CCn1ccc2c3c(=O)cc(-c4cccnc4)[nH]c3ccc21 [Compound 13, 3-Ethyl-7-(pyridin-3-yl)-3H-pyrrolo[3,2-f]quinolin-9(6H)-one]",850 ± 140,450 ± 70,500 ± 50,400 ± 50,30 ± 2,300 ± 40,240 ± 30,650 ± 150,850 ± 150,40 ± 7,50 ± 4,2400 ± 400,23 ± 6,"Colchicine Binding Inhibition [%], 50 μM ([1]; compound 50 μM): 65 ± 0.3%; effect on cell-cycle progression (G2/M arrest, in words) (Jurkat cells [2]): only induced G2/M arrest at yet higher concentrations; induction of apoptotic (annexin-V-positive) cells, in words (Jurkat cells [3]): lower efficacy"
"CCOC(=O)CCn1ccc2c3c(=O)cc(-c4ccccc4)[nH]c3ccc21 [Compound 11, Ethyl 3-(9-oxo-7-phenyl-6H-pyrrolo[3,2-f]quinolin-3(9H)-yl)propanoate]",480 ± 80,550 ± 150,520 ± 100,450 ± 100,2 ± 0.1,5 ± 2,190 ± 60,620 ± 150,580 ± 180,2 ± 0.4,0.5 ± 0.01,750 ± 40,75 ± 4,"Colchicine Binding Inhibition [%], 1 μM [1]: 44 ± 6%; GI50 (solid tumor cells): 400 to 1400 nM; GI50 (leukemia cells; Homo sapiens, read-out: GI50, leukemia cells): 0.5 to 10 nM; G2/M cell population (Jurkat cells [2]; 24 h, 0.06 μM, control 9.4 %): 77%; S-phase cells (Jurkat cells [2]; 24 h, 0.06 μM, control 43 %): 20%; G1 cells (Jurkat cells [2]; 24 h, 0.06 μM, control 47 %): 3%; effect on cell-cycle progression (G2/M arrest, in words) (Jurkat cells [2]): clear G2/M arrest pattern in a concentration-dependent manner; induction of apoptotic (annexin-V-positive) cells, in words (Jurkat cells [3]): remarkable induction of apoptotic cells; percentage of cells with low ΔΨmt (JC-1), in words (Jurkat cells [4]): significant increase in the percentage of cells with low ΔΨmt; ROS production (HE, H2-DCFDA), in words (Jurkat cells [5]): induced the production of ROS relative to control cells; caspase-3 activation, in words [6]: activate caspase-3; Bcl-2 expression, in words (Bcl-2 in Jurkat cells): decrease Bcl-2 expression"
"CCn1ccc2c3c(=O)c(-c4ccccc4)c[nH]c3ccc21 [Compound 34, 3-Ethyl-8-phenyl-3H-pyrrolo[3,2-f]quinolin-9(6H)-one]",> 50000,> 50000,> 50000,> 50000,> 50000,> 50000,> 50000,,,,,,,GI50 [7]: > 50000 nM
O=c1c(-c2ccccc2)c[nH]c2ccc3c(ccn3CC3CC3)c12 [Compound 35],,,,,,,,,,,,,,"GI50 (HT-29; 72 h exposure, MTT, mean ± SE): > 50000 nM; GI50 (ARO; 72 h exposure, MTT, mean ± SE): > 50000 nM; GI50 (Hep G2; 72 h exposure, MTT, mean ± SE): > 50000 nM; GI50 (HeLa; 72 h exposure, MTT, mean ± SE): > 50000 nM; GI50 (HL-60; 72 h exposure, MTT, mean ± SE): > 50000 nM; GI50 (ML2; 72 h exposure, MTT, mean ± SE): > 50000 nM; GI50 (K562; 72 h exposure, MTT, mean ± SE): > 50000 nM"
"CCn1cc(C#N)c2c3c(=O)cc(-c4ccccc4)[nH]c3ccc21 [Compound 21, 3-Ethyl-9-oxo-7-phenyl-6,9-dihydro-3H-pyrrolo[3,2-f]quinoline-1-carbonitrile]",> 50000,> 50000,> 50000,> 50000,210 ± 10,550 ± 30,460 ± 8,> 50000,> 50000,130 ± 20,300 ± 10,,,"GI50 (solid tumor cells): > 50000 nM; activity in the leukemia lines (concentration level, in words) (leukemia cells): sub-micromolar"
"CCn1cc(C(N)=O)c2c3c(=O)cc(-c4ccccc4)[nH]c3ccc21 [Compound 22, 3-Ethyl-9-oxo-7-phenyl-6,9-dihydro-3H-pyrrolo[3,2-f]quinoline-1-caboxamide]",,,,,,,,,,,,> 40000,,"GI50 (HT-29; 72 h exposure, MTT, mean ± SE): > 50000 nM; GI50 (ARO; 72 h exposure, MTT, mean ± SE): > 50000 nM; GI50 (Hep G2; 72 h exposure, MTT, mean ± SE): > 50000 nM; GI50 (IGROV; 72 h exposure, MTT, mean ± SE): > 50000 nM; GI50 (MCF-7; 72 h exposure, MTT, mean ± SE): > 50000 nM; GI50 (HeLa; 72 h exposure, MTT, mean ± SE): > 50000 nM; GI50 (HL-60; 72 h exposure, MTT, mean ± SE): 320 ± 30 nM; GI50 (ML2; 72 h exposure, MTT, mean ± SE): 90 ± 20 nM; GI50 (K562; 72 h exposure, MTT, mean ± SE): 1700 ± 500 nM; GI50 (RS 4;11; 72 h exposure, MTT, mean ± SE): 30 ± 2 nM; GI50 (Jurkat; 72 h exposure, MTT, mean ± SE): 50 ± 6 nM; inhibition of tubulin assembly at the highest concentration (Bovine brain tubulin; compound 40 μM): less than 50%; activity in the leukemia lines (concentration level, in words) (leukemia cells): sub-micromolar; effect on cell-cycle progression (G2/M arrest, in words) (Jurkat cells [2]): only induced G2/M arrest at yet higher concentrations; induction of apoptotic (annexin-V-positive) cells, in words (Jurkat cells [3]): lower efficacy"
"CCn1ccc2c3c(=O)c(-c4cccc(OC)c4)c[nH]c3ccc21 [Compound 36, 3-Ethyl-8-(3-methoxyphenyl)-3H-pyrrolo[3,2-f]quinolin-9(6H)-one]",> 50000,> 50000,> 50000,> 50000,> 50000,> 50000,> 50000,,,,,,,
"O=c1c(-c2ccccc2)c[nH]c2ccc3[nH]ccc3c12 [Compound 33, 8-Phenyl-3H-pyrrolo[3,2-f]quinolin-9(6H)-one]",> 50000,> 50000,> 50000,> 50000,> 50000,> 50000,> 50000,,,,,,,GI50 [7]: > 50000 nM
"CCn1cc(C)c2c3c(=O)cc(-c4ccccc4)[nH]c3ccc21 [Compound 17, 3-Ethyl-1-methyl-7-phenyl-3H-pyrrolo[3,2-f]quinolin-9(6H)-one]",> 50000,> 50000,5800 ± 1100,4500 ± 800,17500 ± 2300,14400 ± 2300,27300 ± 340,> 50000,> 50000,6500 ± 1000,8000 ± 1200,,,
"COc1ccc(/C=C\c2cc(OC)c(OC)c(OC)c2)cc1O [CA-4, combretastatin A-4, reference compound]",,,,,,,,,,,,,98 ± 0.3,"Colchicine Binding Inhibition [%], 1 μM [1]: 84 ± 3%"
"CCn1ccc2c3c(=O)cc(-c4ccccc4)[nH]c3ccc21 [Compound 38, 3-ethyl-7-PPyQ, reference compound]",,,,,,,,,,,,570 ± 20,73 ± 0.7,"GI50 (HT-29; 72 h exposure, MTT, mean ± SE): 30 ± 10 nM; GI50 (ARO; 72 h exposure, MTT, mean ± SE): 30 ± 10 nM; GI50 (Hep G2; 72 h exposure, MTT, mean ± SE): 50 ± 10 nM; GI50 (IGROV; 72 h exposure, MTT, mean ± SE): 60 ± 10 nM; GI50 (MCF-7; 72 h exposure, MTT, mean ± SE): 40 ± 10 nM; GI50 (HeLa; 72 h exposure, MTT, mean ± SE): 10 ± 8 nM; GI50 (HL-60; 72 h exposure, MTT, mean ± SE): 0.5 ± 0.02 nM; GI50 (ML2; 72 h exposure, MTT, mean ± SE): 1 ± 0.3 nM; GI50 (K562; 72 h exposure, MTT, mean ± SE): 1 ± 0.1 nM; GI50 (RS 4;11; 72 h exposure, MTT, mean ± SE): 2 ± 0.3 nM; GI50 (Jurkat; 72 h exposure, MTT, mean ± SE): 0.5 ± 0.02 nM; Colchicine Binding Inhibition [%], 1 μM [1]: 34 ± 2%"
